Measured values reported in ChEMBL document CHEMBL3603823, “Ethylenedioxy homologs of N-methyl-(3,4-methylenedioxyphenyl)-2-aminopropane (MDMA) and its corresponding cathinone analog methylenedioxymethcathinone: Interactions with transporters for serotonin, dopamine, and norepinephrine” (Bioorg Med Chem, 2015).

Key:
Format in all cases: subcellular
Rattus norvegicus [1] = species on record: Rattus norvegicus; experiment: Binding affinity to NET in Sprague-Dawley rat brain synaptosomes assessed as induction of [3H]MPP+ release by liquid scintillation counting method relative to control
Method in brief: (§1)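 Release measured in rat synaptosomes preloaded 1 h with 5 nM [3H]5-HT (SERT) or 9 nM [3H]MPP+ (NET, DAT), with reserpine and unlabeled blockers; test drug 10–10,000 nM. Efficacy is % of maximal release, defined as release by tyramine: 100 μM for SERT, 10 μM for DAT and NET. Filtration and scintillation counting; n = 3–4 experiments in triplicate.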

[2] = Binding affinity to NET in Sprague-Dawley rat brain synaptosomes assessed as induction of [3H]MPP+ release by liquid scintillation counting method
Method in brief: (§2)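 Rat synaptosomes with 1 μM reserpine in all buffers; SERT and NET from whole brain minus caudate and cerebellum (900 μg/mL protein), DAT from caudate (90 μg/mL). Preloaded 1 h in Krebs-phosphate buffer with 5 nM [3H]5-HT (SERT) or 9 nM [3H]MPP+ (NET, DAT), with unlabeled blockers of competing transporters. Eight-point curves, 10–10,000 nM, triplicate, 3 occasions. Filtration, scintillation counting; EC50 by non-linear regression.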

[3] = molecular target: Sodium-dependent serotonin transporter (Rattus norvegicus) (UniProt P31652); experiment: Binding affinity to SERT in Sprague-Dawley rat brain synaptosomes assessed as induction of [3H]5-HT release by liquid scintillation counting method relative to control; method in brief: as §1
[4] = molecular target: Sodium-dependent serotonin transporter (Rattus norvegicus, UniProt P31652); experiment: Binding affinity to SERT in Sprague-Dawley rat brain synaptosomes assessed as induction of [3H]5-HT release by liquid scintillation counting method; method in brief: as §2
[5] = molecular target: Sodium-dependent dopamine transporter (Rattus norvegicus, UniProt P23977); experiment: Binding affinity to DAT in Sprague-Dawley rat brain synaptosomes assessed as induction of [3H]MPP+ release by liquid scintillation counting method; method in brief: as §2
[6] = molecular target: Sodium-dependent dopamine transporter (Rattus norvegicus) (UniProt P23977); experiment: Binding affinity to DAT in Sprague-Dawley rat brain synaptosomes assessed as induction of [3H]MPP+ release by liquid scintillation counting method relative to control; method in brief: as §1
Rattus norvegicus [7] = species on record: Rattus norvegicus; experiment: Selectivity index, ratio of EC50 for NET in Sprague-Dawley rat brain synaptosomes to EC50 for SERT in Sprague-Dawley rat brain synaptosomes
Rattus norvegicus [8] = species on record: Rattus norvegicus; experiment: Selectivity index, ratio of EC50 for DAT in Sprague-Dawley rat brain synaptosomes to EC50 for SERT in Sprague-Dawley rat brain synaptosomes

Sequence of Sodium-dependent dopamine transporter (Rattus norvegicus) (P23977 whole entry): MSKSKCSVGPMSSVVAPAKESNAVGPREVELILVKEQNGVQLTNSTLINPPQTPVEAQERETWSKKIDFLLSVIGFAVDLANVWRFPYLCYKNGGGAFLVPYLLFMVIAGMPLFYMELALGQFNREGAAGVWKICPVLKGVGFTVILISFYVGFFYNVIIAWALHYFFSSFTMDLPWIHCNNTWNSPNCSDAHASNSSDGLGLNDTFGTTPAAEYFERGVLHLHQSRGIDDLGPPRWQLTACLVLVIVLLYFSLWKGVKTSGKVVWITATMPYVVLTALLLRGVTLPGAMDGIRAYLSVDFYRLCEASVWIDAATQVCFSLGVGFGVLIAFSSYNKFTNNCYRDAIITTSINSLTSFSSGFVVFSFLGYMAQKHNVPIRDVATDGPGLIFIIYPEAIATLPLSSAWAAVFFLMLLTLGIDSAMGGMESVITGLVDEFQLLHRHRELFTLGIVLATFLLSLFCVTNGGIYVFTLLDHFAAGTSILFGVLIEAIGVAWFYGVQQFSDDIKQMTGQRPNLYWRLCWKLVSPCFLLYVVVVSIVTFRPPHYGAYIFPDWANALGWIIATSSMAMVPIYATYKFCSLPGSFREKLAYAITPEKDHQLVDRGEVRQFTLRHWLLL
Sequence of Sodium-dependent dopamine transporter (P23977 whole entry): as above
Sequence of Sodium-dependent serotonin transporter (P31652 whole entry): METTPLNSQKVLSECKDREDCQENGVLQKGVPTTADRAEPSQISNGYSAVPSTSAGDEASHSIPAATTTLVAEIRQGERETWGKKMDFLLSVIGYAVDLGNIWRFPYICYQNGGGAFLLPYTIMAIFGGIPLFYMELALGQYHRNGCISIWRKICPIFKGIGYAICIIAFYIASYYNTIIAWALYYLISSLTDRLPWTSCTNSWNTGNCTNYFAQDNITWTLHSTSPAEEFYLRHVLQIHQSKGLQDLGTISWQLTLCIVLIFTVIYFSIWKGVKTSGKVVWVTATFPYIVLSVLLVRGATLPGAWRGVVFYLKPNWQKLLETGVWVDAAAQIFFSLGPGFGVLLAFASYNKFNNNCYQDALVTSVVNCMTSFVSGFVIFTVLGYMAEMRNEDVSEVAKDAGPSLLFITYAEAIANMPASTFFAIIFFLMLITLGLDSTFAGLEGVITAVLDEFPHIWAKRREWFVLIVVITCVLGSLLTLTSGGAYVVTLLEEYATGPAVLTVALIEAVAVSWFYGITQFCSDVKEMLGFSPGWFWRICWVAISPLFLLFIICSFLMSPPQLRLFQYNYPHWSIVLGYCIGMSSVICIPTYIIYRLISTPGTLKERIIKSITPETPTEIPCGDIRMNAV
Sequence of Sodium-dependent serotonin transporter (Rattus norvegicus) (P31652 whole entry): as above

Compound CN[C@@H](C)Cc1ccc2c(c1)OCCO2 has a %max (Rattus norvegicus [1]) of 94%, an EC50 [2] of 239 nM and a %max [3] of 96%. For the same compound, the EC50 [4] was 91 nM, the EC50 [5] was 276 nM and the %max [6] was 103%.
Work on CN[C@H](C)Cc1ccc2c(c1)OCCO2 yielded a %max (Rattus norvegicus [1]) of 85%, an EC50 [2] of 1950 nM and a %max [3] of 97%. It also gave an EC50 [4] of 573 nM, an EC50 [5] of 14600 nM and a %max [6] of 106%.
CNC(C)Cc1ccc2c(c1)OCCO2 (racemic) gave a %max (Rattus norvegicus [1]) of 91%, an EC50 [2] of 325 nM and a Ratio EC50 (Rattus norvegicus [7]) of 3. The %max [3] was 102%, the EC50 [4] was 117 nM and the Ratio EC50 (Rattus norvegicus [8]) was 6. It also gave an EC50 [5] of 597 nM and a %max [6] of 108%.
With CNC(C)C(=O)c1ccc2c(c1)OCCO2 (racemic) the %max (Rattus norvegicus [1]) was 84%, the EC50 [2] was 327 nM and the %max [3] was 105%. The EC50 [4] was 347 nM, the EC50 [5] was 496 nM and the %max [6] was 105%.
Work on CNC(C)C(=O)c1ccc2c(c1)OCO2 (racemic) [METHYLONE] yielded an EC50 [2] of 152 nM, an EC50 [4] of 242 nM and an EC50 [5] of 133 nM.
Work on CNC(C)Cc1ccc2c(c1)OCO2 (racemic) [MIDOMAFETAMINE] yielded a %max (Rattus norvegicus [1]) of 95%, an EC50 [2] of 72 nM and a %max [3] of 98%. It also gave an EC50 [4] of 61 nM, an EC50 [5] of 75 nM and a %max [6] of 99%.
